Data on two molecules can be found in ChEMBL document CHEMBL1144667 (2008).

For assay [1], the system named is Mus musculus. The assay is described as follows: Decrease in body temperature in Swiss albino mouse at 1 mg/kg, iv. Format: functional, organism-based. Also on record: dose 1 mg/kg. The conditions noted are these: TDE = time-dependent effect. Put shortly:
(§1)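 Body temperature tracked over time after i.v. injection (10 mL/kg) in male Swiss albino CD1 mice (20–22 g); 6–8 mice/group, mean ± SEM vs saline; two-way repeated-measures ANOVA.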

For assay [2], the system named is Mus musculus. Briefly: Decrease in body temperature in Swiss albino mouse at 3 ug, icv after 90 mins. Format: functional, organism-based. The method, boiled down: (§2)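 icv doses 30 ng–3 µg (10 µL/mouse) in male Swiss albino CD1 mice; body temperature followed over 240 min. Mean body temperature over 4 h = AUC of time–response curve per mouse ÷ 240 min; ED35 = dose giving 35 °C mean over 4 h. 8 mice/group, mean ± SEM vs saline.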

Assay [3] deals with Mus musculus. Briefly: Decrease in body temperature in Swiss albino mouse at 10 mg/kg, sc. Also on record: dose 10 mg/kg. The settings on record: TDE = time-dependent effect. Format: functional, organism-based. The method, boiled down: (§3)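 Male Swiss albino CD1 mice injected s.c. (10 mL/kg); body temperature followed over time to beyond 3 h; 8–10 mice/group, mean ± SEM vs saline; two-way repeated-measures ANOVA.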

In assay [4] the test system is Mus musculus. Briefly: Antinociceptive effect in Swiss albino mouse assessed as reduction in paw licking latency between 300 ng to 3 ug, icv by hot plate test. Format: functional, organism-based. Put shortly:
(§4)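 Hot plate at 55 ± 0.5 °C, male Swiss albino CD1 mice confined by plastic cylinder, tested 20 min after icv injection (10 µL/mouse; Haley–McCormick method); paw licking and jump latencies recorded, 240 s cutoff, each mouse tested once. Levocabastine 1350 pmol icv alone or co-given with 300 ng agonist. 6–9 mice/group, mean ± SEM vs saline.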
(In general: Thermal pain tests record how soon the animal reacts.)

The subject of assay [5] is Mus musculus. The assay is described as follows: Antinociceptive effect in Swiss albino mouse assessed as reduction in jump latency at 1350 pmol, icv after 20 mins by hot plate test. The conditions noted are these: in the assay text read “300 ng” for “1350 pmol”. It is filed as functional, organism-based. Put shortly: as §4
For assay [6], the system named is Mus musculus. Briefly: Decrease in body temperature in Swiss albino mouse at 3 mg/kg, iv. Also on record: dose 3 mg/kg. Format: functional, organism-based. The settings on record: TDE = time-dependent effect. Put shortly:
as §1

Assay [7] has as its system Mus musculus. The assay is described as follows: Antinociceptive effect in Swiss albino mouse assessed as reduction in jump latency between 300 ng to 3 ug, icv by hot plate test. It is filed as functional, organism-based. The method, boiled down:
as §4

Assay [8] deals with Mus musculus. Briefly: Antinociceptive effect in Swiss albino mouse assessed as reduction in jump latency at 300 ng, icv after 20 mins by hot plate test. It is filed as functional, organism-based. The method, boiled down:
as §4

Assay [9] concerns Mus musculus. The assay is described as follows: Antinociceptive effect in Swiss albino mouse assessed as reduction in acetic acid-induced writhing responses at 30 mg/kg, po. In general terms: Writhing tests count abdominal constrictions after an irritant is injected.
Assay [10] relates to Mus musculus. The assay is described as follows: Decrease in body temperature in Swiss albino mouse at 1 mg/kg, sc. It is filed as functional, organism-based. Also noted: dose 1 mg/kg. The settings on record: TDE = time-dependent effect. The method, boiled down: as §3
The subject of assay [11] is Mus musculus. Briefly: Decrease in body temperature in sc dosed Swiss albino mouse. It is filed as functional, organism-based. The method, boiled down:
as §3

Assay [12] concerns Mus musculus. Briefly: Decrease in body temperature in icv dosed Swiss albino mouse after 4 hrs. Format: functional. The method, boiled down: as §2
The subject of assay [13] is Mus musculus. Briefly: Decrease in body temperature in Swiss albino mouse at 3 ug, icv after 4 hrs relative to control. It is filed as functional, organism-based. The method, boiled down: as §2
Assay [14] concerns Mus musculus. Briefly: Analgesic activity in iv dosed Swiss Albino mouse assessed as inhibition of acetic acid-induced writhing responses. Format: functional, organism-based. The method, boiled down:
(§5)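 Male Swiss albino CD1 mice (20–22 g); i.v. dosing 10 mL/kg, 15 min before i.p. 0.5% acetic acid; mice placed singly in large beakers, stretches counted over 5 min starting 5 min after acid. Dose–response plus time course at 0.3 mg/kg; 8–18 mice/group, mean ± SEM vs saline.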

The test system of assay [15] is Mus musculus. Briefly: Analgesic activity in Swiss Albino mouse assessed as inhibition of acetic acid-induced writhing responses at 0.3 mg/kg, iv. It is filed as functional, organism-based. Also on record: dose 0.3 mg/kg. Put shortly:
as §5

Assay [16] deals with Mus musculus. Briefly: Antinociceptive effect in icv dosed Swiss albino mouse assessed as reduction in acetic acid-induced writhing responses at 1 mg/kg, sc to 10 mg/kg, sc. Format: functional, organism-based. The conditions noted are these: in the assay text read “Swiss albino mouse” for “icv dosed Swiss albino mouse”. The method, boiled down: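 Writhing in male Swiss albino CD1 mice: s.c. dosing 1–10 mg/kg (10 mL/kg) 15 min before i.p. 0.5% acetic acid; stretches counted over 5 min starting 5 min after acid. 6–8 mice/group, mean ± SEM vs saline.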

Assay [17] relates to Mus musculus. Briefly: Decrease in body temperature in Swiss albino mouse at 100 ng, icv after 30 mins. Format: functional, organism-based. The method, boiled down: as §2
Assay [18] deals with Mus musculus. The assay is described as follows: Decrease in body temperature in iv dosed Swiss albino mouse. It is filed as functional, organism-based. The method, boiled down:
as §1

The target of assay [19] is Neurotensin receptor type 1 (Rattus norvegicus) (UniProt P20789). The assay is described as follows: Binding affinity at rat NTS1 receptor.
Neurotensin receptor type 1 (Rattus norvegicus), sequence (P20789 whole entry): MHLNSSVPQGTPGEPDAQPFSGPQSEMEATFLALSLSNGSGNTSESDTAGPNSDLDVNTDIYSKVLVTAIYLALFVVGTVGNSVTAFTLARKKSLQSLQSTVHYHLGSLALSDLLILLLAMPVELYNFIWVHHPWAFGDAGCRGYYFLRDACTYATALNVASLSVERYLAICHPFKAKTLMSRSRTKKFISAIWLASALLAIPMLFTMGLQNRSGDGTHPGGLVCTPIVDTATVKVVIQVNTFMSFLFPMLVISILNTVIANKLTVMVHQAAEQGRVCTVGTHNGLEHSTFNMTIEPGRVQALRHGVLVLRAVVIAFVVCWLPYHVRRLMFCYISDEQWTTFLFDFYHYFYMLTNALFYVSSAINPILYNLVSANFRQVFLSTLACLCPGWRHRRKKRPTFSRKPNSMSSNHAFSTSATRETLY

Each structure is given as a SMILES string. The source made the active and inactive calls. Residues, ends and D or L forms follow the SMILES beside them.

Turning to `CC[C@H](C)[C@@H]1NC(=O)[C@H](Cc2ccc(O)cc2)NC(=O)[C@@H]2CCCN2C(=O)[C@H](CCCCN)NC(=O)[C@H](CCCCN)NC(=O)[C@H](CC(C)C)NC(=O)[C@H]([C@@H](C)CC)NC(=O)[C@H](Cc2ccc(O)cc2)NC(=O)[C@@H]2CCCN2C(=O)[C@H](CCCCN)NC(=O)[C@H](CCCCN)NC(=O)[C@H](CC(C)C)NC1=O` (cyclo(ILKKPYILKKPY)), the Activity entry was “tde” in the assay on Mus musculus [1]; “tde” with Mus musculus [3]; “Dose-dependent effect” in the assay on Mus musculus [4]; “tde” in the assay on Mus musculus [6]; “Dose-dependent effect” with Mus musculus [7]; “tde” in the assay on Mus musculus [10]. The Activity result in the assay on Mus musculus [11], in the assay on Mus musculus [14], in the assay with Mus musculus [16] and with Mus musculus [18] was “Dose-dependent effect” in each case. The result in the assay with Mus musculus [2], with Mus musculus [5], with Mus musculus [8], in the assay with Mus musculus [9], in the assay with Mus musculus [13] and in the assay on Mus musculus [15] was Active. For the same molecule, the result in the assay on Mus musculus [17] was Active. In addition, the ED35 with Mus musculus [12] is 300 ng.
On to `CCC(C)[C@H](NC(=O)[C@H](Cc1ccc(O)cc1)NC(=O)[C@@H]1CCCN1C(=O)[C@H](CCCNC(=N)N)NC(=O)[C@@H](N)CCCNC(=N)N)C(=O)N[C@@H](CC(C)C)C(=O)O` (single isomer, unassigned), for which the Activity in [19] is 0.16 nmol.
